Active and inactive are the calls of the source. No cut-off for these calls is given here.
Assays:
[1] = biological target: T1, G-protein coupled receptor 35 (Homo sapiens, UniProt Q9HC97); assay: Agonist activity at GPR35 in human HT-29 cells by dynamic mass redistribution assay relative to zaprinast; assay type: functional, cell-based
[2] = biological target: T1, G-protein coupled receptor 35; assay: Agonist activity at GPR35 in human U2OS cells expressing beta-lactamase and Gal4-VP16 transcription factor assessed as beta arrestin translocation after 5 hrs by Tango assay relative to zaprinast; assay type: functional, cell-based
Outline: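 Tango GPR35-bla U2OS cells seeded at 10,000/well and cultured overnight in DMEM with 10% dialyzed FBS. Ligand stimulation 5 h at 37 °C/5% CO2, then LiveBLAzer FRET B/G substrate loading for 2 h. […] EC50 from monophasic sigmoidal fit. Two independent runs, each in duplicate (n = 4).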

[3] = biological target: T1, G-protein coupled receptor 35; assay: Agonist activity at GPR35 in human U20S cells expressing beta-lactamase and Gal4-VP16 transcription factor assessed as beta arrestin translocation after 5 hrs by Tango assay; assay type: functional, cell-based, U2OS
Outline: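 Tango GPR35-bla U2OS cells seeded at 10,000/well and cultured overnight in DMEM with 10% dialyzed FBS. Ligand stimulation 5 h at 37 °C/5% CO2, then LiveBLAzer FRET B/G substrate loading for 2 h. EC50 from monophasic sigmoidal fit. Two independent runs, each in duplicate (n = 4).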

[4] = biological target: T1, G-protein coupled receptor 35; assay: Agonist activity at GPR35 in human HT-29 cells by dynamic mass redistribution assay; assay type: functional, cell-based
[5] = biological target: T1, G-protein coupled receptor 35; assay: Agonist activity at GPR35 in human HT-29 cells at 2 uM by dynamic mass redistribution assay in presence of CID 2745687; assay type: functional, cell-based
Outline: (§1)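 Native HT-29 cells seeded at 32,000/well and cultured overnight to confluence in McCoy's 5a with 10% FBS at 37 °C/5% CO2, washed twice and held in 1x HBSS for 1 h. CID 2745687 was pre-incubated 10 min at varying doses, then agonist added at a fixed dose. DMR amplitude read 10 min poststimulation, background corrected. Two independent runs, each in duplicate (n = 4).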

[6] = biological target: T1, G-protein coupled receptor 35; assay: Agonist activity at GPR35 in human U20S cells expressing beta-lactamase and Gal4-VP16 transcription factor assessed as beta arrestin translocation at 64 uM after 5 hrs by Tango assay in the presence of ML-145; assay type: functional, cell-based; details: U2OS
Outline: (§2)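 Tango antagonist format in GPR35-bla U2OS cells. Agonist at a fixed dose was combined with varying ML-145 doses, followed by 5 h stimulation at 37 °C and 2 h FRET B/G substrate loading. Coumarin/fluorescein ratio read out, with IC50 derived. Two independent runs, each in duplicate (n = 4).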

[7] = biological target: T1, G-protein coupled receptor 35; assay: Agonist activity at GPR35 in human U20S cells expressing beta-lactamase and Gal4-VP16 transcription factor assessed as beta arrestin translocation at 100 uM after 5 hrs by Tango assay in the presence of ML-145; assay type: functional, cell-based; details: U2OS; outline: as §2
[8] = biological target: T1, G-protein coupled receptor 35; assay: Agonist activity at GPR35 in human HT-29 cells at 250 nM by dynamic mass redistribution assay in presence of CID 2745687; assay type: functional, cell-based; outline: as §1
[9] = biological target: T1, G-protein coupled receptor 35; assay: Agonist activity at GPR35 in human U20S cells expressing beta-lactamase and Gal4-VP16 transcription factor assessed as beta arrestin translocation at 20 uM after 5 hrs by Tango assay in the presence of ML-145; assay type: functional, cell-based; details: U2OS; outline: as §2
[10] = biological target: T1, G-protein coupled receptor 35; assay: Agonist activity at GPR35 in human HT-29 cells assessed as receptor internalization at 12.5 uM after 1 hr by confocal microscopy; assay type: functional, cell-based
Outline: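 HT-29 cells treated 1 h with agonist in assay vehicle containing 0.1% DMSO (vehicle control), then permeabilized and immunostained with anti-GPR35 plus fluorescent secondary antibody. Internalization judged from confocal fluorescence images.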

[11] = biological target: T1, G-protein coupled receptor 35; assay: Agonist activity at GPR35 in human HT-29 cells at 125 nM by dynamic mass redistribution assay in presence of CID 2745687; assay type: functional, cell-based; outline: as §1
[12] = biological target: T1, G-protein coupled receptor 35; assay: Agonist activity at GPR35 in human U20S cells expressing beta-lactamase and Gal4-VP16 transcription factor assessed as beta arrestin translocation at 10 uM after 5 hrs by Tango assay in the presence of ML-145; assay type: functional, cell-based; details: U2OS; outline: as §2

T1 sequence (Q9HC97 whole entry, the tested form may be a part): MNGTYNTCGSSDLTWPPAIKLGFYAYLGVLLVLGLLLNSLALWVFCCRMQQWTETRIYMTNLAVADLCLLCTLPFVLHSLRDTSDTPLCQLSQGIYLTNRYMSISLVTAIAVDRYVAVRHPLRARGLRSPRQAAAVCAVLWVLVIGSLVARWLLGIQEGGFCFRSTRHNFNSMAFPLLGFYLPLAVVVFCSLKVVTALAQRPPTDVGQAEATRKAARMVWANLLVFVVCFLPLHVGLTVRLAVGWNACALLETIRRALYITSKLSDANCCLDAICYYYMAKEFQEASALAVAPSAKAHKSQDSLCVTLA

SMILES	Efficacy [1] [pm]	Efficacy [2] [%]	EC50 ([3]; read-out: EC50) [µM]	EC50 ([4]; read-out: EC50) [µM]	also measured
Cc1c(C(=O)O)sc2c(-c3cn[nH]c3)csc12	180	102	52.5	0.37	–
Cc1c(C(=O)O)[nH]c2c(Br)csc12	222	24	113	11.8	–
Cc1c(C(=O)O)sc2c(Br)c(Br)sc12	232	52	36.5	0.7	Activity [5]: inactive; Activity [4]: Dose-dependent effect
Cc1c(C(=O)O)n(C)c2c(Br)csc12	290	77	87.5	5.3	–
Cc1c(C(=O)O)sc2c(C3CC3)csc12	262	101	52.4	0.95	–
Cc1c(C(=O)O)[nH]c2c(-c3cccnc3)csc12	210	120	26.9	0.63	Activity [6]: inactive
Cc1c(C(=O)O)sc2c(-c3ccsc3)csc12	232	107	17.6	0.26	Activity [7]: inactive
C#Cc1csc2c(C)c(C(=O)O)sc12	257	102	54.8	1.48	–
O=C(O)c1sc2c(Br)csc2c1C1CC1	246	46	504	2.63	–
Cc1c(C(=O)O)sc2c(Br)csc12	290	113	8.3	0.061	Activity [8]: inactive; Activity [9]: inactive; Activity [4]: Dose-dependent effect
Cc1c(C(=O)O)[nH]c2c(C3CC3)csc12	228	35	119	8.37	–
Cc1sc2c(C)c(C(=O)O)sc2c1Br	268	52	22.2	1.29	–
Cc1c(C(=O)O)sc2c(-c3cccnc3)csc12	223	118	11.8	0.24	Activity [10]: Active
CCOC(=O)c1sc2c(Br)c(Br)sc2c1C(F)(F)F	–	–	–	–	EC50 ([3]; u2os): Not Active; EC50 ([4]; ht-29): Not Active
O=C(O)c1sc2ccsc2c1O	159	64	340	9.78	–
O=C(O)c1sc2c(Br)c(Br)sc2c1C(F)(F)F	230	52	31.1	0.51	–
O=C(O)c1sc2c(Br)c(Br)sc2c1O	228	96	2.46	0.016	Activity [11]: inactive; Activity [4]: Dose-dependent effect; Activity [12]: inactive
O=C(O)c1sc2c(Br)csc2c1Cl	262	68	39.2	1.03	–
O=C(O)c1cc(=O)c2ccccc2[nH]1 [TRANSTORINE]	202	> 60	> 500	–	EC50 ([4]; ht-29, read-out: EC50): 152 µM

From ChEMBL document CHEMBL2034955, “Thieno[3,2-b]thiophene-2-carboxylic acid derivatives as GPR35 agonists” (Bioorg Med Chem Lett, 2012)
